ANO1 activ = TMEM16A chloride channel activators or potentiators, primary screen, cell-based, HTS. B-score at 10 µM. AID 623877, 2012. HEK293 TMEM16A/YFP-H148Q/I152L, iodide quench fluorescence; hits give low values. actives 0.3% (n = 340,000). Anoctamin-1 (Mus musculus), Q8BHY3;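 active means fluorescence-ratio B-score plate-corrected deviation score at least 3 library SD below zero, with starting fluorescence score within 5 deviations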;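 further: channel opened by trigger with iodide after compound preincubation; score built on the fluorescence ratio of max minus min over baseline; more negative score means more quench and so TMEM16A activation or potentiation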
Target sequence (Q8BHY3 whole entry, looked up): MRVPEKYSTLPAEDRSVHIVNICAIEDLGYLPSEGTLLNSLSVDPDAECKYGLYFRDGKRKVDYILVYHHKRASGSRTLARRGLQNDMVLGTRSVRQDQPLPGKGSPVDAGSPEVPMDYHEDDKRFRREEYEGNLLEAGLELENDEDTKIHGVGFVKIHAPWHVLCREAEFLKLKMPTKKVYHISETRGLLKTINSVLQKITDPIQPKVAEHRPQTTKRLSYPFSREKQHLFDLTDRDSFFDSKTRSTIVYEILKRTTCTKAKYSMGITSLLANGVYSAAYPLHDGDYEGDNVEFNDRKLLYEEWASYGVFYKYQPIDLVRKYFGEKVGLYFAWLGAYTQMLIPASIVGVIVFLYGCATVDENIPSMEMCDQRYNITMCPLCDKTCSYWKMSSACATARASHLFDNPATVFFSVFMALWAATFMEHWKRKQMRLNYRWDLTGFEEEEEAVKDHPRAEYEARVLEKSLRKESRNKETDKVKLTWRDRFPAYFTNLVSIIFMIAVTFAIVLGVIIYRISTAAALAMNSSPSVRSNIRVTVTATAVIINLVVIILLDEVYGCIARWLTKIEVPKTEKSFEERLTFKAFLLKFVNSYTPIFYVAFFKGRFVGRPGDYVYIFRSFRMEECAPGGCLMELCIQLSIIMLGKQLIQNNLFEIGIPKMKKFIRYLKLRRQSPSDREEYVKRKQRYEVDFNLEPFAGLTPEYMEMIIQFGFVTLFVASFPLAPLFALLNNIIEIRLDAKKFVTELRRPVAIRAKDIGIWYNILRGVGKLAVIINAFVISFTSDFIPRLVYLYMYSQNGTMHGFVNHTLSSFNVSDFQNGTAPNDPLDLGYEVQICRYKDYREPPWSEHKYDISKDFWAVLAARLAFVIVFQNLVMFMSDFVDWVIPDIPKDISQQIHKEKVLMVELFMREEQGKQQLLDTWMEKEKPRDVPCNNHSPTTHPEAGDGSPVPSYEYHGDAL
UBC13 polyUb = UBC13 polyubiquitin chain formation inhibitors, primary screen, biochemical, TR-FRET, uHTS; Ubiquitin-conjugating enzyme E2 N (Homo sapiens), P61088; actives 0.47% (n = 330,000); AID 485273, 2010; inhibition, % at 20 µM; in the data active means inhibition above about 45%, passing the limit was not always enough; inconclusive means no clear call, values can overlap the other calls
DNA FID counter = compounds displacing fluorescent DNA intercalator, primary screen, artefact control for HCV NS3 helicase inhibitor project, biochemical, FID fluorescence; actives 0.17% (n = 290,000); inhibition, % at 7.9 µM; DNA fluorescent intercalator displacement; in the data active means inhibition above about 37%;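 further: higher means more ethidium bromide displaced from hairpin DNA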
TMEM16A inh = TMEM16A chloride channel inhibitors, primary screen, cell-based, HTS | normalized B-score (activity score, 25-100; higher = stronger inhibition) at 10 µM | HEK293 TMEM16A/YFP iodide influx fluorescence, ionomycin | Anoctamin-1 (Mus musculus), Q8BHY3 | AID 588511, 2011 | actives 1.2% (n = 310,000);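 active means ratio plate-corrected score three or more library SD toward inhibition, starting fluorescence score within five deviations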;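 further: score derived from kinetic fluorescence span divided by baseline fluorescence per well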
Apaf1 inhib = inhibitors of human Apaf-1 apoptosome, primary screen, biochemical, DEVD-Rh110 fluorescence, uHTS. Apoptotic protease-activating factor 1 (Homo sapiens), O14727. reconstituted apoptosome caspase-3 activity. inhibition, % at 20 µM. actives 0.71% (n = 330,000); active means inhibition of at least 40% at 20 µM
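Material: cell-free apoptosome with Apaf-1, procaspase-3 and caspase-9; Buffer or medium: Hepes pH 7.5 with detergent and BSA; Reagent: cytochrome c trigger plus (Z-DEVD)2-Rh110 caspase-3 substrate; Times: compound with Apaf-1, dATP, procaspase-3 30 min, then 50 min reaction, room temperature; Technique: Rh110 fluorescence intensity.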
Apaf-1 inh conf2 = Apaf-1 inhibitors, single-dose retest, confirmation, biochemical, fluorescence, DEVD-Rh110, 20 µM. shares compounds with Apaf1 inhib. reconstituted apoptosome, caspase-3 DEVD-Rh110 fluorescence. inhibition, % at 20 µM. actives 25% (n = 1,800). AID 504614, 2011;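 active means mean inhibition of at least 40% at 20 µM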
Rh110 quench = Rh110 fluorescence interference by putative Apaf-1 inhibitors, confirmation, artefact control for Apaf-1 inhibitor project, biochemical, 20 µM; activation (fluorescence interference), % at 20 µM; AID 504615, 2011; quenched caspase reaction; shares compounds with Apaf1 inhib; 1,800 tested, under 10 active;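 active means signal rise of 40% or more at 20 µM, treated as a fluorescence artifact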
Fluor interf inh = fluorescence interference of Apaf-1 inhibitor hits, dose response, artefact control for Apaf-1 inhibitor project | shares compounds with Apaf1 inhib | fluorescence interference counterscreen, Apaf-1 assay format | IC50, µM | 460 tested, under 10 active | AID 588538, 2011; call rule not given here
Hits are given with their value; - = inactive; ? = inconclusive; . = not tested or not shown. The list is not random: actives were taken first. Their share in the collection is about 2.4%.

SMILES | ANO1 activ | UBC13 polyUb | DNA FID counter | TMEM16A inh | Apaf1 inhib | Apaf-1 inh conf2 | Rh110 quench | Fluor interf inh
COc1ccccc1C(=O)Nc1cccc(Oc2c(F)c(F)c(F)c(F)c2F)c1 | - | - | - | - | - | . | . | .
CCCc1cc(=O)oc2cc(OC(C)C(=O)NCC3CCC(C(=O)O)CC3)ccc12 (stereo not drawn) | - | - | - | - | - | . | . | .
CCCN(CC(=O)Nc1ccccc1C)C(=O)C1CC(=O)N(c2ccccc2C(C)CC)C1 (stereo not drawn) | - | - | . | . | 48.1 | - | - | .
Cc1ccc(S(=O)(=O)c2ccc(Oc3cccc(C)c3)cc2)cc1 | - | - | - | - | - | . | . | .
N#Cc1nc(-c2ccco2)oc1N1CCc2ccccc2C1 | - | - | - | - | 51.7 | - | - | .
CCCNC(=O)c1ccc2nc(-c3ccccc3)c(-c3ccccc3)nc2c1 | - | - | - | - | - | . | . | .
COc1ccccc1C1/C(=C(\O)c2ccc3c(c2)OCCO3)C(=O)C(=O)N1CCCn1ccnc1 (stereo not drawn) | - | - | - | - | 45 | - | - | .
Cc1ccc2[nH]c3c(c2c1)CN(C(=O)CN1CCCc2ccccc21)CC3 | - | - | - | - | 78 | - | - | .
C#CCOCCOCCOCCNc1nc(N2CCN(C(=O)C([C@@H](C)O)n3cc([C@@H](N)CCCCN)nn3)CC2)nc(N2CCN(C(=O)[C@H](CC(N)=O)n3cc(C(N)[C@@H](C)CC)nn3)CC2)n1 (stereo partly drawn) | . | - | . | . | - | . | . | .
O=C(Nc1ccc(S(=O)(=O)N2CCCC2)cc1)C1CCCCC1 | - | - | - | - | - | . | . | .
Oc1cccc2c(NC(=S)Nc3ccc(OC(F)F)cc3)cccc12 | - | - | - | - | 65.3 | - | - | .
O=[N+]([O-])c1ccc(O)c(C=Nc2cccc3ccccc23)c1 | - | - | - | - | 88 | - | - | .
COc1ccccc1N1C(C)=CC(=C(C#N)c2nc3ccccc3s2)C=C1C | - | - | - | - | 55.6 | - | - | .
c1cc(SC2CCCCC2)cc(-c2nc3cnccn3c2NC2CCCCC2)c1 | - | - | . | . | 41 | - | - | .
CN(CCC#N)S(=O)(=O)c1cc2c3c(c1)CCN3C(=O)CC2 | - | - | - | - | - | . | . | .
COc1cc(OC)nc(Oc2cc(/C=N/O)ccc2OC)n1 | - | - | - | - | - | . | . | .
O=C(Nc1ccccn1)c1ccc2ccccc2c1O | - | - | - | - | 45 | - | - | .
COC(=O)[C@@]1(Cc2ccccc2)[C@H]2C(=O)N(Cc3ccccc3)C(=O)[C@H]2[C@H]2CN=C(SC)N21 | . | . | . | . | - | . | . | .
CCOc1ccccc1Cn1c(=O)oc2ccc(C)cc21 | - | - | - | - | - | . | . | .
Cc1ccc(NC2=C(N3CCCCC3)C(=O)c3ccccc3C2=O)cc1 | - | - | - | - | 81.2 | 95.0 | - | -
COCCNC(=O)c1c(N)n(CCCn2ccnc2)c2nc3ccccc3nc12 | - | - | - | - | 93.9 | - | - | .
CCN1CCN(c2ccc(S(=O)(=O)N3CCOCC3)cc2NC(=O)CC(C)C)CC1 | - | - | . | . | 50.1 | - | - | .
CCOc1ccc(N(CC(=O)NC(C)(C)C)C(=O)CCC(=O)Nc2nccs2)cc1 | - | - | - | - | - | . | . | .
CC/C(=N/Nc1cccc(C)c1)c1cnnc(SC)n1 | - | - | - | - | 63 | - | - | .
O=C(COc1ccc2ccc(=O)oc2c1)N1CCc2ccccc21 | - | - | - | - | - | . | . | .
SMILES | ANO1 activ | UBC13 polyUb | DNA FID counter | TMEM16A inh | Apaf1 inhib | Apaf-1 inh conf2 | Rh110 quench | Fluor interf inh
CCNC(=O)Oc1ccc[nH]c1=O | - | - | - | - | 41.8 | - | - | .
O=C1C=C(Nc2ccccc2O)c2ccccc2C1=O | - | - | - | - | 96 | 93 | - | -
CN(CC(=O)Nc1ccccc1C(F)(F)F)C(=O)Cc1ccc(S(=O)(=O)N2CCOCC2)s1 | - | - | . | - | - | . | . | .
Cn1nc(C(F)(F)F)c(/C=N/OC(=O)c2ccccc2)c1Cl | - | - | - | - | - | . | . | .
Cc1ccc(C(=O)NC2(O)C(=O)c3ccccc3C2=O)cc1C | - | - | - | - | 96.8 | 92.5 | - | -
CN(C)CCCNc1cc(O)c2ncccc2c1 | - | ? | . | . | 77.5 | 54.6 | - | -
COc1cc(C(C)=O)ccc1OCC(=O)OCCCOC(=O)COc1ccc(C(C)=O)cc1OC | - | - | - | - | - | . | . | .
O=C(C[n+]1ccccc1)N/N=C/c1ccccc1[N+](=O)[O-] | - | - | - | - | - | . | . | .
CCCCCc1cc(=O)oc2c(C(CCN3CCCC(C)C3)c3ccc(N(C)C)cc3)c(OC)cc(OC)c12 (stereo not drawn) | - | - | . | - | 68 | - | - | .
CCN(CC(=O)Nc1cc(S(=O)(=O)N2CCOCC2)ccc1Cl)Cc1ccccc1 | - | - | . | . | 42.0 | - | - | .
CC12COC3(P(=O)(c4ccccc4)c4ccccc4)CC1CCC23CP(=O)(c1ccccc1)c1ccccc1 (stereo not drawn) | - | - | - | - | 41 | - | - | .
Cc1ccc(/C=N/NC(=O)C(C)NC(=O)c2ccccc2)cc1 (stereo not drawn) | - | - | - | - | 41.2 | - | - | .
CC(C)COc1ccc(C(=O)Nc2scc(-c3ccc(Cl)cc3Cl)c2C(N)=O)cc1 | - | - | - | - | 45.1 | - | - | .
Cc1cc(Nc2cccc(Cl)c2)nc(NCc2ccccc2)n1 | - | 48.9 | - | - | 43.0 | - | - | .
Cc1nc2c(C(=O)NCCC(C)C)c[nH]n2c(=O)c1Cl | - | - | - | - | - | . | . | .
CCN(C(=S)NC(=O)c1ccco1)c1cccc2ccccc12 | - | - | . | . | 82 | - | - | .
Cn1cnnc1SCC(=O)N1CCc2ccccc21 | - | - | - | - | - | . | . | .
CC1CCCN(C2=C(NS(=O)(=O)c3ccc(Br)cc3)C(=O)c3ccccc3C2=O)C1 (stereo not drawn) | - | - | - | - | 51.3 | - | - | .
Cc1cc2cc(CNC(=O)Nc3ccc(Cl)c(Cl)c3)ccc2n1C | - | - | - | - | 62.3 | - | - | .
O=C1OC2(CCCCC2)OC(=O)C1=CNc1ccc2c(c1)OCO2 | - | - | - | - | - | . | . | .
CN(CC(=O)NCCc1ccc(Cl)cc1)S(=O)(=O)c1cccs1 | - | - | - | - | - | . | . | .

Bioassay records deposited in PubChem by several laboratories.
